Laboratory results from ChEMBL document CHEMBL1153581, “Synthesis, antiviral and anticancer activity of some novel thioureas derived from N-(4-nitro-2-phenoxyphenyl)-methanesulfonamide” (Eur J Med Chem, 2009).
≈ marks a conversion by molar mass, not a printed value.

Key:
HeLa = assay: Cytotoxicity against human HeLa cells assessed as change in cell morphology; type: functional
Outline: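 The minimum cytotoxic concentration (MCC) is the concentration causing a microscopically detectable alteration of cell morphology in the uninfected host cell culture.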

Human alphaherpesvirus 3 [1] = assay: Antiviral activity against thymidine kinase deficient Varicella Zoster Virus 07/1 infected in HEL cells assessed as reduction in virus plaque formation; type: functional, organism-based; conditions: Human alphaherpesvirus 3, 07/1, HEL
Outline: (§1)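 Plaque reduction in HEL cells against CMV (AD-169, Davis) or VZV (TK⁺ OKA, TK⁻ 07/1), using a virus input of 20 PFU. EC50 is the concentration that reduced plaque formation by 50%.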

[2] = tested on: Human immunodeficiency virus 2; assay: Antiviral activity against HIV-2 ROD infected in human MT4 cells assessed as protection against virus-induced cytopathogenicity at 125 ug/ml; type: functional, ISOLATE ROD
Outline: (§2)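 MT-4 cells infected with HIV-1 (IIIB) or HIV-2 (ROD), with maximum protection (%) against virus-induced cytopathicity recorded at 125 of compound.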

[3] = Cytotoxicity against Cytomegalovirus infected HEL cells assessed as change in cell morphology; type: cell-based; conditions: human
Outline: (§3)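 HEL cell cultures examined under the microscope. Minimal cytotoxic concentration (MCC) is the concentration that causes a microscopically detectable alteration of cell morphology. Compounds were tested at subtoxic concentrations alongside the antiviral tests.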

Human alphaherpesvirus 1 [4] = assay: Antiviral activity against acyclovir-resistant thymidine kinase-deficient HSV1 KOS infected in human HEL cells assessed as protection against virus-induced cytopathogenicity; type: functional; conditions: Human alphaherpesvirus 1, KOS
[5] = Cytotoxicity against african green monkey Vero cells assessed as change in cell morphology; type: cell-based; conditions: chlorocebus sabaeus
Outline: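 Vero cell cultures were used for the broad-spectrum antiviral screen. The MCC endpoint is the lowest concentration that causes a microscopically detectable alteration of cell morphology. Activity was called when 5 × MIC < MCC.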

[6] = tested on: Vesicular stomatitis virus; assay: Antiviral activity against sVesicular stomatitis virus infected in HEL cells assessed as protection against virus-induced cytopathogenicity; type: functional
[7] = Cytotoxicity against HIV-1 3B infected human MT4 cells; type: cell-based; conditions: HIV-1 3B-infected MT4 cells
Human alphaherpesvirus 2 = assay: Antiviral activity against Herpes simplex virus 2 infected in HEL cells assessed as protection against in virus-induced cytopathogenicity; type: functional
Human respirovirus 3 = assay: Antiviral activity against Parainfluenza-3 virus infected in african green monkey Vero cells assessed as protection against virus-induced cytopathogenicity; type: functional
[8] = tested on: Respiratory syncytial virus; assay: Antiviral activity against RSV infected in human HeLa cells assessed as protection against virus-induced cytopathogenicity; type: functional
[9] = tested on: Vesicular stomatitis virus; assay: Antiviral activity against Vesicular stomatitis virus infected in human HeLa cells assessed as protection against virus-induced cytopathogenicity; type: functional
Sindbis virus = assay: Antiviral activity against Sindbis virus infected in african green monkey Vero cells assessed as protection against virus-induced cytopathogenicity; type: functional
[10] = tested on: Human immunodeficiency virus 2; assay: Antiviral activity against HIV-2 ROD infected human MT4 cells assessed as protection against virus-induced cytopathogenicity; type: functional, organism-based; conditions: Human immunodeficiency virus 2, ISOLATE ROD
Outline: (§4)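 HIV-1 (IIIB) or HIV-2 (ROD) infection of MT-4 cells, scored as protection against virus-induced cytopathicity. IC50 was derived from protection.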

Human betaherpesvirus 5 = assay: Antiviral activity against Cytomegalovirus AD169 infected in HEL cells assessed as reduction in virus plaque formation; type: functional, organism-based; conditions: Human betaherpesvirus 5, AD169, HEL; outline: as §1
Human alphaherpesvirus 1 [11] = assay: Antiviral activity against HSV1 KOS infected in HEL cells assessed as protection against virus-induced cytopathogenicity; type: functional; conditions: Human alphaherpesvirus 1, KOS
Cytomegalovirus = assay: Antiviral activity against Cytomegalovirus Davis infected in HEL cells assessed as reduction in virus plaque formation; type: functional, organism-based; conditions: Human betaherpesvirus 5, Davis; outline: as §1
Coxsackievirus B4 [12] = assay: Antiviral activity against Coxsackievirus B4 infected in african green monkey Vero cells assessed as protection against virus-induced cytopathogenicity; type: functional; conditions: Enterovirus B
Coxsackievirus B4 [13] = assay: Antiviral activity against Coxsackievirus B4 infected in human HeLa cells assessed as protection against virus-induced cytopathogenicity; type: functional; conditions: Enterovirus B
[14] = tested on: Mammalian orthoreovirus 1; assay: Antiviral activity against Reovirus 1 infected in african green monkey Vero cells assessed as protection against virus-induced cytopathogenicity; type: functional
Human alphaherpesvirus 3 [15] = assay: Antiviral activity against Varicella Zoster Virus OKA infected in HEL cells assessed as reduction in virus plaque formation; type: functional, organism-based; conditions: Human alphaherpesvirus 3, OKA; outline: as §1
[16] = Cytotoxicity against Cytomegalovirus infected HEL cells assessed as reduction in cell growth; type: cell-based; conditions: human
[17] = tested on: Human immunodeficiency virus 1; assay: Antiviral activity against HIV-1 3B infected human MT4 cells assessed as protection against virus-induced cytopathogenicity; type: functional, organism-based; conditions: Human immunodeficiency virus 1, 3B; outline: as §4
Punta Toro virus = assay: Antiviral activity against Punta Toro virus infected in african green monkey Vero cells assessed as protection against virus-induced cytopathogenicity; type: functional
[18] = Cytotoxicity against Varicella Zoster Virus infected human […] cells assessed as reduction in cell growth; type: cell-based
[19] = tested on: Human immunodeficiency virus 1; assay: Antiviral activity against HIV-1 3B infected in human MT4 cells assessed as protection against virus-induced cytopathogenicity at 125 ug/ml; type: functional; outline: as §2
[20] = Cytotoxicity against HEL cells assessed as change in cell morphology; type: cell-based; conditions: human; outline: as §3
[21] = Cytotoxicity against Varicella Zoster Virus infected human […] cells assessed as change in cell morphology; type: cell-based

**Q.** Which MCC (HeLa) does the source give for CCNC(=S)Nc1ccc(NS(C)(=O)=O)c(Oc2ccccc2)c1 here?
**A.** 200 µg/mL

**Q.** What about the EC50 (Human alphaherpesvirus 3 [1]) of the same molecule?
**A.** > 100 µg/mL

**Q.** And the Activity [2]?
**A.** 89.5%

**Q.** What about the CC50 [3] of the same molecule?
**A.** > 100 µg/mL

**Q.** What about the MIC50 (Human alphaherpesvirus 1 [4]) of the same molecule?
**A.** 120 µg/mL (≈ 328 µM)

**Q.** What about the MCC [5] of the same molecule?
**A.** 200 µg/mL

**Q.** What about the MIC50 [6] of the same molecule?
**A.** > 200 µg/mL

**Q.** What about the CC50 [7] of the same molecule?
**A.** > 125 µg/mL

**Q.** And the MIC50 (Human alphaherpesvirus 2)?
**A.** 120 µg/mL (≈ 328 µM)

**Q.** What about the MIC50 (Human respirovirus 3) of the same molecule?
**A.** ≥ 24 µg/mL

**Q.** And the MIC50 [8]?
**A.** > 40 µg/mL

**Q.** And the MIC50 [9]?
**A.** > 40 µg/mL

**Q.** And the MIC50 (Sindbis virus)?
**A.** > 40 µg/mL

**Q.** What about the IC50 [10] of the same molecule?
**A.** 65.9 µg/mL (≈ 180 µM)

**Q.** And the EC50 (Human betaherpesvirus 5)?
**A.** > 100 µg/mL

**Q.** What about the MIC50 (Human alphaherpesvirus 1 [11]) of the same molecule?
**A.** 120 µg/mL (≈ 328 µM)

**Q.** And the EC50 (Cytomegalovirus)?
**A.** > 100 µg/mL

**Q.** What about the MIC50 (Coxsackievirus B4 [12]) of the same molecule?
**A.** > 40 µg/mL

**Q.** And the MIC50 (Coxsackievirus B4 [13])?
**A.** > 40 µg/mL

**Q.** And the MIC50 [14]?
**A.** > 40 µg/mL

**Q.** And the EC50 (Human alphaherpesvirus 3 [15])?
**A.** > 100 µg/mL

**Q.** What about the CC50 [16] of the same molecule?
**A.** > 100 µg/mL

**Q.** What about the IC50 [17] of the same molecule?
**A.** 54.8 µg/mL (≈ 150 µM)

**Q.** And the MIC50 (Punta Toro virus)?
**A.** > 40 µg/mL

**Q.** What about the CC50 [18] of the same molecule?
**A.** > 100 µg/mL

**Q.** And the Activity [19]?
**A.** 97%

**Q.** What about the MCC [20] of the same molecule?
**A.** > 200 µg/mL

**Q.** And the CC50 [21]?
**A.** > 100 µg/mL
